Consider 17 molecules from ChEMBL document CHEMBL1121955, “Cardenolide analogues. 14. Synthesis and biological activity of glucosides of C17 beta-modified derivatives of digitoxigenin” (J Med Chem, 1982).

Activity calls are given as the source filed them.

The species named for assay [1] is Cavia porcellus. The assay can be described thus: Binding affinity against digitalis receptor was determined relative to digitoxigenin.
The species entered for assay [2] is Cavia porcellus. The assay can be described thus: The dose producing 75% increase in contractility in guinea pig atria. In kind it is functional. Summed up:
(§1)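 Isolated guinea pig left atria were equilibrated 1 h, set to 1 g resting tension, and paced with 10-ms rectangular pulses at 90/min, 20% above threshold (minimum 5 V). Cumulative doses in propylene glycol/water (7:3) were added at 30-min intervals or 5 min after maximum effect. Isometric force change was referenced to control atria. At least nine replicate curves were fitted, and ΔF75 was read from the pooled fitted curve.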

The species entered for assay [3] is Cavia porcellus. The assay can be described thus: The dose producing 75% increase in contractility in guinea pig atria.
Assay [4] is filed under the species Cavia porcellus. As to the kind of experiment: Relative potency of compound to Digitalis receptor was determined to that of digitoxigenin; Inactive.
The species named for assay [5] is Cavia porcellus. The assay can be described thus: The dose producing 75% increase in contractility in guinea pig atria; Inactive. In kind it is functional. Summed up: as §1

In the case of `COC(=O)/C=C/[C@H]1CC[C@]2(O)[C@@H]3CCC4C[C@@H](O)CC[C@]4(C)[C@H]3CC[C@]12C` (some centres not stated), the Relative potency in the assay listed under Cavia porcellus [1] was 0.29. The “Delta F75” value in the assay filed under Cavia porcellus [2] worked out at 3.8e-06 M l-1.
As for `C[C@@H]1O[C@@H](O[C@H]2C[C@@H](O)[C@]3(CO)[C@H]4[C@H](O)C[C@]5(C)[C@@H](C6=CC(=O)OC6)CC[C@]5(O)[C@@H]4CC[C@]3(O)C2)[C@H](O)[C@H](O)[C@H]1O` [OUABAIN], the “Delta F75” value in the assay listed under Cavia porcellus [3] came out at 2.9e-07 M l-1.
In turn, `C[C@]12CC[C@H](O)C[C@H]1CC[C@@H]1[C@@H]2CC[C@]2(C)[C@@H](/C=C/C(N)=O)CC[C@]12O` yielded a Relative potency in the assay filed under Cavia porcellus [1] of less than 0.01. Also, in the assay listed under Cavia porcellus [2], the “Delta F75” value is on record as less than 20 M l-1.
As for `CCCOC(=O)/C=C/[C@H]1CC[C@@]2(O)[C@@H]3CC[C@H]4C[C@@H](O[C@@H]5O[C@H](CO)[C@@H](O)[C@H](O)[C@H]5O)CC[C@]4(C)[C@H]3CC[C@]12C`, in the assay listed under Cavia porcellus [2], the “Delta F75” value is 1.1e-05 M l-1.
As for `CC(=O)/C=C/[C@H]1CC[C@@]2(O)[C@@H]3CC[C@H]4C[C@@H](O[C@@H]5O[C@H](CO)[C@@H](O)[C@H](O)[C@H]5O)CC[C@]4(C)[C@H]3CC[C@]12C`, the “Delta F75” value in the assay filed under Cavia porcellus [2] was 3.1e-06 M l-1.
On to `COC(=O)/C=C/[C@H]1CC[C@@]2(O)[C@@H]3CC[C@H]4C[C@@H](O[C@@H]5O[C@H](CO)[C@@H](O)[C@H](O)[C@H]5O)CC[C@]4(C)[C@H]3CC[C@]12C`, for which the “Delta F75” value in the assay filed under Cavia porcellus [2] is recorded as 1.5e-06 M l-1.
`CC(C)COC(=O)/C=C/[C@H]1CC[C@@]2(O)[C@@H]3CC[C@H]4C[C@@H](O[C@@H]5O[C@H](CO)[C@@H](O)[C@H](O)[C@H]5O)CC[C@]4(C)[C@H]3CC[C@]12C`: the “Delta F75” value in the assay filed under Cavia porcellus [2] turned out to be 6.3e-05 M l-1.
In the case of `CCCCOC(=O)/C=C/[C@H]1CC[C@@]2(O)[C@@H]3CC[C@H]4C[C@@H](O[C@@H]5O[C@H](CO)[C@@H](O)[C@H](O)[C@H]5O)CC[C@]4(C)[C@H]3CC[C@]12C`, in the assay filed under Cavia porcellus [2], the “Delta F75” value was 6.9e-05 M l-1.
For `C[C@]12CC[C@H](O[C@@H]3O[C@H](CO)[C@@H](O)[C@H](O)[C@H]3O)C[C@@H]1CC[C@@H]1[C@@H]2CC[C@]2(C)[C@@H](/C=C/C#N)CC[C@@]12O`, the “Delta F75” value in the assay filed under Cavia porcellus [2] turned out to be 6.9e-07 M l-1.
As to `CC(=O)/C=C/[C@H]1CC[C@]2(O)[C@@H]3CCC4C[C@@H](O)CC[C@]4(C)[C@H]3CC[C@]12C` (some centres not stated), the “Delta F75” value in the assay listed under Cavia porcellus [2] was 5.6e-06 M l-1.
Consider `C[C@]12CC[C@H](O)CC1CC[C@@H]1[C@@H]2CC[C@]2(C)[C@@H](/C=C/C#N)CC[C@]12O` (some centres not stated), for which, in the assay filed under Cavia porcellus [1], the Relative potency came out at 0.69. For the same molecule, the “Delta F75” value in the assay listed under Cavia porcellus [2] came out at 1.6e-06 M l-1.
As to `C[C@H]1O[C@@H](O[C@H]2[C@@H](O)C[C@H](O[C@H]3[C@@H](O)C[C@H](O[C@H]4CC[C@@]5(C)[C@H](CC[C@@H]6[C@@H]5C[C@@H](O)[C@]5(C)[C@@H](C7=CC(=O)OC7)CC[C@]65O)C4)O[C@@H]3C)O[C@@H]2C)C[C@H](O)[C@@H]1O` [DIGOXIN], the “Delta F75” value in the assay listed under Cavia porcellus [2] is given as 6.6e-07 M l-1.
Same read-out and setting: the value for `C[C@H]1O[C@@H](O[C@H]2[C@@H](O)C[C@H](O[C@H]3[C@@H](O)C[C@H](O[C@H]4CC[C@@]5(C)[C@H](CC[C@@H]6[C@@H]5CC[C@]5(C)[C@@H](C7=CC(=O)OC7)CC[C@]65O)C4)O[C@@H]3C)O[C@@H]2C)C[C@H](O)[C@@H]1O` [DIGITOXIN] was 1.6e-07 M l-1.
Take `C[C@]12CC[C@H](O)CC1CC[C@@H]1[C@@H]2CC[C@]2(C)[C@@H](/C=C/C(=O)O)CC[C@]12O` (some centres not stated): the Relative potency entry in the assay listed under Cavia porcellus [4] is “inactive”. In addition, the “Delta F75” value in the assay filed under Cavia porcellus [5] was “inactive”.
For `CC(C)OC(=O)/C=C/[C@H]1CC[C@@]2(O)[C@@H]3CC[C@H]4C[C@@H](O[C@@H]5O[C@H](CO)[C@@H](O)[C@H](O)[C@H]5O)CC[C@]4(C)[C@H]3CC[C@]12C`, the “Delta F75” value in the assay filed under Cavia porcellus [2] turned out to be 1.5e-05 M l-1.
Consider `CCOC(=O)/C=C/[C@H]1CC[C@@]2(O)[C@@H]3CC[C@H]4C[C@@H](O[C@@H]5O[C@H](CO)[C@@H](O)[C@H](O)[C@H]5O)CC[C@]4(C)[C@H]3CC[C@]12C`, for which, in the assay listed under Cavia porcellus [2], the “Delta F75” value stood at 6.2e-06 M l-1.
Take `C[C@]12CC[C@H](O)C[C@H]1CC[C@@H]1[C@@H]2CC[C@]2(C)[C@@H](C3=CC(=O)OC3)CC[C@]12O` [DIGITOXIGENIN]: the Relative potency in the assay listed under Cavia porcellus [1] turned out to be 1. Besides, the “Delta F75” value in the assay listed under Cavia porcellus [3] was determined as 1.1e-06 M l-1.
